Test results as given in ChEMBL document CHEMBL1147049, “Inhibition of MRP1/ABCC1, MRP2/ABCC2, and MRP3/ABCC3 by nucleoside, nucleotide, and non-nucleoside reverse transcriptase inhibitors” (Drug Metab Dispos, 2007).

How the values were obtained:
Assay type in all cases: cell-based
Conditions in all cases: mdck-ii; call rule not given here
[1] = molecular target: T1, ATP-binding cassette sub-family C member 2 (Homo sapiens, UniProt Q92887); experiment: Inhibition of human MRP2 expressed in MDCK2 cells assessed as increase in intracellular CMF fluorescence by CMFDA assay
In short: (§1)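 MDCKII cells stably transfected with human MRP1, MRP2 or MRP3 cDNA, parental MDCKII as control, grown in DMEM with 10% FCS. Cells preincubated 30 min at 37 °C in darkness ± inhibitor in HBSS with 1 mM pyruvate, then 50 nM CMFDA (final) added for 10 min. Intracellular CMF fluorescence read by confocal laser-scanning microscopy. 20 µM MK571 positive control. At least triplicate, different days.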

[2] = molecular target: T2, ATP-binding cassette sub-family C member 3 (Homo sapiens, UniProt O15438); experiment: Inhibition of human MRP3 expressed in MDCK2 cells assessed as increase in intracellular CMF fluorescence by CMFDA assay; in short: as §1
[3] = molecular target: T3, Multidrug resistance-associated protein 1 (Homo sapiens, UniProt P33527); experiment: Inhibition of human MRP1 expressed in MDCK2 cells assessed as increase in intracellular CMF fluorescence by CMFDA assay; in short: as §1
[4] = molecular target: T3, Multidrug resistance-associated protein 1; experiment: Inhibition of human MRP1 expressed in MDCK2 cells assessed as increase in intracellular CMF fluorescence at 10 uM by CMFDA assay; in short: as §1
[5] = molecular target: T1, ATP-binding cassette sub-family C member 2; experiment: Inhibition of human MRP2 expressed in MDCK2 cells assessed as increase in intracellular CMF fluorescence at 10 uM by CMFDA assay; in short: as §1
[6] = molecular target: T2, ATP-binding cassette sub-family C member 3; experiment: Inhibition of human MRP3 expressed in MDCK2 cells assessed as increase in intracellular CMF fluorescence at 10 uM by CMFDA assay; in short: as §1
[7] = molecular target: T3, Multidrug resistance-associated protein 1; experiment: Inhibition of human MRP1 expressed in MDCK2 cells assessed as increase in intracellular CMF fluorescence at 16.7 uM by CMFDA assay; in short: as §1
[8] = molecular target: T1, ATP-binding cassette sub-family C member 2; experiment: Inhibition of human MRP2 expressed in MDCK2 cells assessed as increase in intracellular CMF fluorescence at 16.7 uM by CMFDA assay; in short: as §1
[9] = molecular target: T2, ATP-binding cassette sub-family C member 3; experiment: Inhibition of human MRP3 expressed in MDCK2 cells assessed as increase in intracellular CMF fluorescence at 16.7 uM by CMFDA assay; in short: as §1

T2 sequence (O15438 whole entry): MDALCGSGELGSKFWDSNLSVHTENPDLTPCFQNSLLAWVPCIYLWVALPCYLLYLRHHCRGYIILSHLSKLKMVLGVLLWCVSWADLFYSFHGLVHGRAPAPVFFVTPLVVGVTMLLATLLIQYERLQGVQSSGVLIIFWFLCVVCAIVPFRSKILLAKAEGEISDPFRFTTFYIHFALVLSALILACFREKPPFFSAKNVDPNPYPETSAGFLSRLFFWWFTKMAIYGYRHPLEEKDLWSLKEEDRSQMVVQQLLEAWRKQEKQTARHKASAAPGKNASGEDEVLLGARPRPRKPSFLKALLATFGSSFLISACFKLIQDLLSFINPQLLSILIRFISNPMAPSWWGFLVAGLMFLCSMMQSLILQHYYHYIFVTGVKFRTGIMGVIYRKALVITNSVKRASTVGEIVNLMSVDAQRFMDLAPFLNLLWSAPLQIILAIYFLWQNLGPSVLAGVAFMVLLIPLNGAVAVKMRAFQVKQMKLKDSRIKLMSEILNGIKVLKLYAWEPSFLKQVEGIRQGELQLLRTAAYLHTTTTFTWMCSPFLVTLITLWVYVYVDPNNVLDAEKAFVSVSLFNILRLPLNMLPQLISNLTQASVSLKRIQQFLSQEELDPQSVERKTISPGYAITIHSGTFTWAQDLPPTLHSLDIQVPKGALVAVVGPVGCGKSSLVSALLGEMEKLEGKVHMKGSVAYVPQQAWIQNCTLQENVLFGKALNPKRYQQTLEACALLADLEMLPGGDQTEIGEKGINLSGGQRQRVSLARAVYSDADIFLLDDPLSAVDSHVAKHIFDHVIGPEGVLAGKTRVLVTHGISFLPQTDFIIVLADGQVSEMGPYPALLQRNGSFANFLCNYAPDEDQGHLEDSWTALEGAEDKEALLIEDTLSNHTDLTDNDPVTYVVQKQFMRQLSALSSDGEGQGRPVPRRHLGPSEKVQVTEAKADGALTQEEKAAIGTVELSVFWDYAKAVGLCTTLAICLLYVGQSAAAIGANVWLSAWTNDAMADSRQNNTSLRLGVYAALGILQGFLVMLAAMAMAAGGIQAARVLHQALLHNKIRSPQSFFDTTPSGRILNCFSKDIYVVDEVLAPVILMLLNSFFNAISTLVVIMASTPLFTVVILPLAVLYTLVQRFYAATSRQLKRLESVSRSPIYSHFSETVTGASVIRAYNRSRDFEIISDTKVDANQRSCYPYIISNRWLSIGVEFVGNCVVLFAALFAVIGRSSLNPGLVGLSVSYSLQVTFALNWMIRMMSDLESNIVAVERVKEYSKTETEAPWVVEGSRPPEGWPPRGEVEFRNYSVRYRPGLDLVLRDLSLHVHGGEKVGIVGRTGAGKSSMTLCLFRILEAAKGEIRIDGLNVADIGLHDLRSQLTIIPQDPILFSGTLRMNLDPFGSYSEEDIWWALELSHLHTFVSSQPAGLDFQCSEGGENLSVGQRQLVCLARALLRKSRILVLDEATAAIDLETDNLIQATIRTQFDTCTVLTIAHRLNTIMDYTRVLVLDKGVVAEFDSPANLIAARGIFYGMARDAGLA
T3 sequence (P33527 whole entry): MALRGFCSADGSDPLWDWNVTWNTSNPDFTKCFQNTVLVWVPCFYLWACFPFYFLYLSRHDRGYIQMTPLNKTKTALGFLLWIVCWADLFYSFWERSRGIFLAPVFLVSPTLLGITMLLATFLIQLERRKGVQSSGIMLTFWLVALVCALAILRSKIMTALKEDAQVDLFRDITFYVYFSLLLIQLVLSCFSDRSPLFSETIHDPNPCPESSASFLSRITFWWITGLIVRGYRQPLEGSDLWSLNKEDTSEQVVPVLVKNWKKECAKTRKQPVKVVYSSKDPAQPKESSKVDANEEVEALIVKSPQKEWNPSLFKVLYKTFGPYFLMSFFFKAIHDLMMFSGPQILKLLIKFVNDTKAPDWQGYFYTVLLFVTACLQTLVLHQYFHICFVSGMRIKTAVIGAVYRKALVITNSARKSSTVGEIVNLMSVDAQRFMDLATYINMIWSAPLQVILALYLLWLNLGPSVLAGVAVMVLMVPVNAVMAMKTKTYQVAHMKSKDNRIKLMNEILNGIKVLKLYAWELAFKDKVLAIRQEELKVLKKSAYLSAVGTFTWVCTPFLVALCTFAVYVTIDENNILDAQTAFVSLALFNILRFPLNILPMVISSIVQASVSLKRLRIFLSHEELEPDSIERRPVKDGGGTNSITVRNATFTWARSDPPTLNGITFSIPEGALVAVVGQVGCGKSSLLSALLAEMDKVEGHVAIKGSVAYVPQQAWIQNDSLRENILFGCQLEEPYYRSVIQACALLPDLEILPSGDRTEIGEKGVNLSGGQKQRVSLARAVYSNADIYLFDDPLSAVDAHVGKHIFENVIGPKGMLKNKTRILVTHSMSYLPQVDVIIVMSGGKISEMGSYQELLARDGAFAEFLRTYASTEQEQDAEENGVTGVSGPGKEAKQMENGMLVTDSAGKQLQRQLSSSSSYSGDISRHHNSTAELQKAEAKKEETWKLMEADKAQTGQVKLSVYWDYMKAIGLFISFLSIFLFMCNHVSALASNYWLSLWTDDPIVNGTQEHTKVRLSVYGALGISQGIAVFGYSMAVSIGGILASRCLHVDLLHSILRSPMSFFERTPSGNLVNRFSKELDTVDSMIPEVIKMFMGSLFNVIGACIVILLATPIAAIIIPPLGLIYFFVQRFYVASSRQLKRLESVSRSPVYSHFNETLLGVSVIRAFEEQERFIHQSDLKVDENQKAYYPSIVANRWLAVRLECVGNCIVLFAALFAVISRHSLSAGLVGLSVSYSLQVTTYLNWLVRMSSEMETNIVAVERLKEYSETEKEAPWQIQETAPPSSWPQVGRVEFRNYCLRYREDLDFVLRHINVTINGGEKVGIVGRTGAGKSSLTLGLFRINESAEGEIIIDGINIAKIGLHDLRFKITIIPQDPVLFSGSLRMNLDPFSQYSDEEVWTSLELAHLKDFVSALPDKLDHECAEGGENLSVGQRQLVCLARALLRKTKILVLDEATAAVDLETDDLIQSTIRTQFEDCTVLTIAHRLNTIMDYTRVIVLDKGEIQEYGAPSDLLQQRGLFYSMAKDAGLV
T1 sequence (Q92887 whole entry): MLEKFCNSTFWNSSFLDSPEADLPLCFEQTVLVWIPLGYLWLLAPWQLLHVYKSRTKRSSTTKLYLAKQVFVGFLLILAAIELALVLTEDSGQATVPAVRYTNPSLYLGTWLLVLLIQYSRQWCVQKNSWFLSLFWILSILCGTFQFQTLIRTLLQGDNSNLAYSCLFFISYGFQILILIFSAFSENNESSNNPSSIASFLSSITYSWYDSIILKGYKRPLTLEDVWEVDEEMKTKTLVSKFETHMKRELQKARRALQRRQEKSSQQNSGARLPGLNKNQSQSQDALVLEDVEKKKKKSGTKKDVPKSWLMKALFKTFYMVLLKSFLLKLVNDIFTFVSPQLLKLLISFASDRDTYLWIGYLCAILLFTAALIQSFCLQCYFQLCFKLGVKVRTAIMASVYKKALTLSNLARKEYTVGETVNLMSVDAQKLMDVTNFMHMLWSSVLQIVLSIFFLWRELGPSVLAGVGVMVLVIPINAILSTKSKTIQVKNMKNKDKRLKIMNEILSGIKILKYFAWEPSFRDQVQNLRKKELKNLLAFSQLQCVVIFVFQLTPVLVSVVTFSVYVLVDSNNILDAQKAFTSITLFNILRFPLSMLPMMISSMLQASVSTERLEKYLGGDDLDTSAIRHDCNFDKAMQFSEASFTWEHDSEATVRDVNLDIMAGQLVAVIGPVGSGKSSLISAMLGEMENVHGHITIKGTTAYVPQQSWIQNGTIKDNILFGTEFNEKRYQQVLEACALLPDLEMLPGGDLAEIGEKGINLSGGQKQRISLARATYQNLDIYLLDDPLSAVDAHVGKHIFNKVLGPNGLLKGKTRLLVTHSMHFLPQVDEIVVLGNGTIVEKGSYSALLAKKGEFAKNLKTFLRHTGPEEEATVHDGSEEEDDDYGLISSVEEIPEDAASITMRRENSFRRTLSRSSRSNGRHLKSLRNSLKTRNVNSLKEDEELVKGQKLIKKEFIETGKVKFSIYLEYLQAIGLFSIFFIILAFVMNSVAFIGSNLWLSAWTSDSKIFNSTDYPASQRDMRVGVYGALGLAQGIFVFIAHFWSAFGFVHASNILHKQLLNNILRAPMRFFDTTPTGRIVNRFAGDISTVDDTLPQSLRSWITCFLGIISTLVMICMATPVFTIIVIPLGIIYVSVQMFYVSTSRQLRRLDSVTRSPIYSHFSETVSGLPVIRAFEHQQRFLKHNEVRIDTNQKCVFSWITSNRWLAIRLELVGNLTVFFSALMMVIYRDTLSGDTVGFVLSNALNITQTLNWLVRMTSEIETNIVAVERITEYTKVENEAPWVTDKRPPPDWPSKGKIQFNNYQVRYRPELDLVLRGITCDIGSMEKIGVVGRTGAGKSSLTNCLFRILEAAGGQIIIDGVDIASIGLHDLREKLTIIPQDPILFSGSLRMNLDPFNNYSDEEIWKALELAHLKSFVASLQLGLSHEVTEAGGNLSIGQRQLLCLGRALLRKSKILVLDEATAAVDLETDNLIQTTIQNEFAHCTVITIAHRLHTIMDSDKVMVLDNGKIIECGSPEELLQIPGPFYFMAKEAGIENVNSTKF

Structure (SMILES)	Activity [1]	Activity [2]	Activity [3]	Activity [4]	Activity [5]	Activity [6]	Activity [7]	Activity [8]	Activity [9]
Nc1nc(=O)n([C@@H]2CS[C@H](CO)O2)cc1F [EMTRICITABINE]	Dose-dependent effect	Dose-dependent effect	Dose-dependent effect	Active	Active	Active			
CC(C)Nc1cccnc1N1CCN(C(=O)c2cc3cc(NS(C)(=O)=O)ccc3[nH]2)CC1 [DELAVIRDINE]	Dose-dependent effect	Dose-dependent effect	Dose-dependent effect				Active	Active	Active
Cc1ccnc2c1NC(=O)c1cccnc1N2C1CC1 [NEVIRAPINE]	Dose-dependent effect	Dose-dependent effect	Dose-dependent effect	Active	Active	Active			
Nc1ccn([C@@H]2CS[C@H](CO)O2)c(=O)n1 [LAMIVUDINE]	Dose-dependent effect	Dose-dependent effect	Dose-dependent effect	Active	Active	Active			

Continued, values first:

Activity [1]	Activity [2]	Activity [3]	Activity [4]	Activity [5]	Activity [6]	Activity [7]	Activity [8]	Activity [9]	Structure (SMILES)
Dose-dependent effect		Dose-dependent effect	Active	Active	Active				Nc1nc(NC2CC2)c2ncn([C@H]3C=C[C@@H](CO)C3)c2n1 [ABACAVIR]
Dose-dependent effect	Dose-dependent effect	Dose-dependent effect	Active	Active	Active				O=C1Nc2ccc(Cl)cc2[C@@](C#CC2CC2)(C(F)(F)F)O1 [EFAVIRENZ]
Dose-dependent effect	Dose-dependent effect	Dose-dependent effect	Active	Active	Active				C[C@H](Cn1cnc2c(N)ncnc21)OCP(=O)(O)O [TENOFOVIR ANHYDROUS]
